Here are results for 16 molecules from ChEMBL document CHEMBL1132944, “Poly(N-acryl amino acids): a new class of biologically active polyanions” (2000).

Common to all, as to type: functional
Test [1] can be described thus: Anti-coagulation activity evaluated as activated partial thromboplastin time (APTT) of the non-sulfated compound determined for 25 ug/mL in pooled normal plasma. The gist of the method:
(§1)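 Activated partial thromboplastin time was measured in pooled normal human plasma with a commercial liquid silica-activator APTT kit. Polymer was added to the plasma, and clotting time was recorded in seconds. Plasma without polymer served as the control, and heparin was the positive control.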

Test [2] in a line: Anti-coagulation activity evaluated as activated partial thromboplastin time (APTT) of the sulfated compound determined for 25 ug/mL in pooled normal plasma. The gist of the method: as §1
The nature of test [3]: Anti-coagulation activity evaluated as activated partial thromboplastin time (APTT) determined for 25 ug/ml in pooled normal plasma. The method in brief:
as §1

A short description of test [4]: Anti-coagulation activity evaluated as activated partial thromboplastin time (APTT) determined for 250 ug/ml in pooled normal plasma. The gist of the method: as §1

Regarding `CCC(C)C(=O)N[C@H](Cc1ccc(OS(=O)(=O)[O-])cc1)C(=O)[O-].[Na+].[Na+]` (stereo partly drawn), the values for the APTT in test [1] and in test [2] were 35 s and 45 s, respectively. `CCC(C)C(=O)NCC(=O)O` (stereo not drawn) showed an APTT in test [3] of 40 s. Regarding `CCC(C)C(=O)N[C@H](Cc1ccccc1)C(=O)[O-].[Na+]` (stereo partly drawn), the results for the APTT in test [3] and in test [4] were 56 s and 109 s, respectively. Molecule `CCC(C)C(=O)N[C@H](Cc1ccc(O)cc1)C(=O)[O-].[Na+]` (stereo partly drawn) returned an APTT in test [3] of 32 s. With `CCC(C)C(=O)N[C@H](CCCCN)C(=O)[O-].[Na+]` (stereo partly drawn), in test [3], the APTT is 33 s. Regarding `CCC(C)C(=O)N[C@H](CCC(=O)[O-])C(=O)[O-].[Na+].[Na+]` (stereo partly drawn), the APTT in test [3] was 56 s; in test [4], 75 s. On the same counts, the results for `CCC(C)C(=O)N1CCC[C@@H]1C(=O)[O-].[Na+]` (stereo partly drawn) are 55 s and 109 s. Molecule `CCC(C)C(=O)N[C@H](CC(C)C)C(=O)[O-].[Na+]` (stereo partly drawn) registered an APTT in test [3] of 36 s. Consider `CCC(C)C(=O)N[C@H](CO)C(=O)O` (stereo partly drawn), for which the APTT in test [3] is reported as 39 s. On to `CCC(C)C(=O)N[C@H](COS(=O)(=O)[O-])C(=O)[O-].[Na+].[Na+]` (stereo partly drawn), for which the APTT is reported as 32 s in test [1] and 35 s in test [2]. In test [3], `CCC(C)C(=O)N[C@H](Cc1c[nH]cn1)C(=O)[O-].[Na+]` (stereo partly drawn) had an APTT of 30 s. As for `CCC(C)C(=O)N1CC[C@H](OS(=O)(=O)O)C1` (stereo partly drawn), the APTT in test [1] came out at 39 s; in test [2] it was 32 s.

Regarding `CCC(C)C(=O)N[C@@H](C(=O)[O-])C(C)(C)C.[Na+]` (stereo partly drawn), the APTT in test [3] is recorded as 36 s. On to `CCC(C)C(=O)N1C[C@@H](OS(=O)(=O)O)C[C@@H]1C(=O)O` (stereo partly drawn), for which the APTT was determined as 37 s in test [1] and 100 s in test [2]. In turn, `CCC(C)C(=O)N1C[C@@H](O)C[C@@H]1C(=O)O` (relative stereo) displayed an APTT in test [3] of 37 s. Turning to `CCC(C)C(=O)N1C[C@H](O)C[C@@H]1C(=O)O` (relative stereo), the APTT in test [3] is 35 s.
